Source: ChEMBL document CHEMBL3352312, “Synthesis of linear and cyclic guazatine derivatives endowed with antibacterial activity” (Bioorg Med Chem Lett, 2014)

Tests used:
[1] = test system: Staphylococcus epidermidis; assay: Antibacterial activity against Staphylococcus epidermidis ATCC 14990 after 16 to 18 hrs by microbroth dilution method; assay type: functional
Method in brief: (§1)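 Broth microdilution in Mueller–Hinton broth following CLSI recommendations. Strains came from ATCC or CCUG collections or the authors' clinical isolates. Compounds were dissolved in DMSO as a 100 mg/ml stock and then diluted in culture medium. Inoculum was 5 × 10⁴ CFU/well. MIC was read after 16–18 h incubation at 35–37 °C.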

Escherichia coli = assay: Antibacterial activity against Escherichia coli CCUGT after 16 to 18 hrs by microbroth dilution method; assay type: functional; method in brief: as §1
Klebsiella pneumoniae [2] = assay: Antibacterial activity against Klebsiella pneumoniae ATCC 13833 after 16 to 18 hrs by microbroth dilution method; assay type: functional; method in brief: as §1
Acinetobacter baumannii [3] = assay: Antibacterial activity against Acinetobacter baumannii ATCC 17978 after 16 to 18 hrs by microbroth dilution method; assay type: functional; method in brief: as §1
Pseudomonas aeruginosa [4] = assay: Antibacterial activity against Pseudomonas aeruginosa ATCC 27853 after 16 to 18 hrs by microbroth dilution method; assay type: functional; method in brief: as §1
Aeromonas hydrophila = assay: Antibacterial activity against Aeromonas hydrophila ATCC 7966 after 16 to 18 hrs by microbroth dilution method; assay type: functional; method in brief: as §1
Bacillus subtilis = assay: Antibacterial activity against Bacillus subtilis ATCC 6633 after 16 to 18 hrs by microbroth dilution method; assay type: functional; method in brief: as §1
Streptococcus pyogenes = assay: Antibacterial activity against Streptococcus pyogenes ATCC 12344 after 16 to 18 hrs by microbroth dilution method; assay type: functional; method in brief: as §1
[5] = test system: Elizabethkingia meningoseptica; assay: Antibacterial activity against Elizabethkingia meningoseptica CCUG 4310 after 16 to 18 hrs by microbroth dilution method; assay type: functional; method in brief: as §1
Enterococcus faecalis = assay: Antibacterial activity against Enterococcus faecalis ATCC 19433 after 16 to 18 hrs by microbroth dilution method; assay type: functional; method in brief: as §1
[6] = Apparent permeability of the compound assessed as membrane retention at pH 10.0 after 5 hrs by PAMPA; assay type: physicochemical; conditions: pH 10, 5 h
Method in brief: (§2)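 Parallel artificial membrane permeability assay run at physiological pH 7.4 and at alkaline pH 10.0, the duodenal-like condition, as a gastrointestinal permeability model. Apparent permeability (P_app) is reported in nm/s, together with the percentage of compound retained in the membrane.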

[7] = Apparent permeability of the compound assessed as membrane retention at pH 7.4 after 5 hrs by PAMPA; assay type: physicochemical; conditions: pH 7.4, 5 h; method in brief: as §2
[8] = Apparent permeability of the compound at pH 10.0 after 5 hrs by PAMPA; assay type: physicochemical; method in brief: as §2
[9] = Apparent permeability of the compound at pH 7.4 after 5 hrs by PAMPA; assay type: physicochemical; method in brief: as §2
Klebsiella pneumoniae [10] = assay: Antibacterial activity against penicillin/expanded-spectrum cephalosporin/carbapenem/aminoglycoside/fluoroquinolone/trimethoprim/sulfamethoxazole-resistant Klebsiella pneumoniae 7023 after 16 to 18 hrs by microbroth dilution method; assay type: functional
Method in brief: (§3)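 Broth microdilution MIC per CLSI in Mueller–Hinton broth. Inoculum 5 × 10⁴ CFU/well. Compounds dissolved in DMSO at 100 mg/ml, then diluted in culture medium. Plates incubated 16–18 h at 35–37 °C before reading the MIC. Strains were taken from ATCC or CCUG collections or from the authors' clinical isolate collection.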

[11] = test system: Stenotrophomonas maltophilia; assay: Antibacterial activity against penicillin/expanded-spectrum cephalosporin/carbapenem/monobactam/aminoglycoside/trimethoprim/sulfamethoxazole/fosfomycin-resistant Stenotrophomonas maltophilia 634/08 after 16 to 18 hrs by microbroth dilution method; assay type: functional; method in brief: as §3
Acinetobacter baumannii [12] = assay: Antibacterial activity against penicillin/expanded-spectrum cephalosporin/carbapenem/aztreonam/aminoglycoside/fluoroquinolone/fosfomycin/trimethoprim/sulfamethoxazole-resistant Acinetobacter baumannii AC-54/97 after 16 to 18 hrs by microbroth dilution method; assay type: functional; method in brief: as §3
Pseudomonas aeruginosa [13] = assay: Antibacterial activity against penicillin/expanded-spectrum cephalosporin/carbapenem/monobactam/aminoglycoside/fluoroquinolone-resistant Pseudomonas aeruginosa VR-143/97 after 16 to 18 hrs by microbroth dilution method; assay type: functional; method in brief: as §3
[14] = test system: Achromobacter xylosoxidans; assay: Antibacterial activity against penicillin/expanded-spectrum cephalosporin/carbapenem/aminoglycoside-resistant Achromobacter xylosoxidans AX 22 after 16 to 18 hrs by microbroth dilution method; assay type: functional; method in brief: as §3
Enterobacter cloacae = assay: Antibacterial activity against penicillin/CEPH/carbapenem/aminoglycoside/fluoroquinolone-resistant Enterobacter cloacae VA-417/02 after 16 to 18 hrs by microbroth dilution method; assay type: functional; method in brief: as §3
Alcaligenes faecalis = assay: Antibacterial activity against expanded-spectrum cephalosporin/carbapenem/monobactam-resistant Alcaligenes faecalis 424/98 after 16 to 18 hrs by microbroth dilution method; assay type: functional; method in brief: as §3
Pseudomonas aeruginosa [15] = assay: Antibacterial activity against penicillin/expanded-spectrum cephalosporin/carbapenem/aminoglycoside-resistant Pseudomonas aeruginosa 101/1477 after 16 to 18 hrs by microbroth dilution method; assay type: functional; method in brief: as §3

Row | SMILES | MIC [1] [µg/mL] | MIC (Escherichia coli) [µg/mL] | MIC (Klebsiella pneumoniae [2]) [µg/mL] | MIC (Acinetobacter baumannii [3]) [µg/mL] | MIC (Pseudomonas aeruginosa [4]) [µg/mL] | MIC (Aeromonas hydrophila) [µg/mL] | MIC (Bacillus subtilis) [µg/mL] | MIC (Streptococcus pyogenes) [µg/mL] | MIC [5] [µg/mL] | MIC (Enterococcus faecalis) [µg/mL] | other results
1 | CC(C)=CCNC(=N)NCCCCCCN1CCCCCCCCNC(=N)NC1=O.O=C(O)C(F)(F)F.O=C(O)C(F)(F)F | 16 | 256 | > 256 | 256 | > 256 | > 256 | 64 | 8 | > 256 | 16 | –
2 | CO[C@H]1/C=C/O[C@@]2(C)Oc3c(C)c(O)c4c(O)c(c5c(nc6cc(C)ccn65)c4c3C2=O)NC(=O)/C(C)=C\C=C\[C@H](C)[C@H](O)[C@@H](C)[C@@H](O)[C@@H](C)[C@H](OC(C)=O)[C@@H]1C [RIFAXIMIN] | – | – | – | – | – | – | – | – | – | – | Papp [6]: 0%; Papp [7]: 0%; Papp at 5 h [8]: 0.012 ×10⁻⁶ cm/s; Papp at 5 h [9]: 0.006 ×10⁻⁶ cm/s
3 | CN(CCCCCCCCNCCCCCCCCNC(=N)N)C(=N)NCc1ccccc1.O=C(O)C(F)(F)F.O=C(O)C(F)(F)F.O=C(O)C(F)(F)F | 32 | > 256 | 32 | 128 | 32 | 256 | > 256 | 16 | 64 | 16 | –
4 | C#CCNC(=N)NCCCCCCN1CCCCCCCCNC(=N)NC1=O.O=C(O)C(F)(F)F.O=C(O)C(F)(F)F | 32 | > 256 | > 256 | > 256 | > 256 | > 256 | 64 | 16 | > 256 | 128 | –
5 | C#CCNC(=N)N(C)CCCCCCCCNCCCCCCCCNC(=N)N.O=C(O)C(F)(F)F.O=C(O)C(F)(F)F.O=C(O)C(F)(F)F | 16 | > 256 | 16 | 256 | 32 | > 256 | 256 | 16 | 64 | 8 | –
6 | CN(CCCCCCCCNCCCCCCCCNC(=N)N)C(=N)NCC1CC1.O=C(O)C(F)(F)F.O=C(O)C(F)(F)F.O=C(O)C(F)(F)F | 8 | > 256 | 8 | 256 | 8 | > 256 | 256 | 8 | 32 | 4 | –
7 | N=C(NCCCCCCCCN1CCCCCCCCNC(=N)NC1=O)NCC1CC1.O=C(O)C(F)(F)F.O=C(O)C(F)(F)F | 8 | – | 128 | 64 | > 256 | – | 4 | 32 | – | 32 | –
8 | N=C(N)NCCCCCCCCNCCCCCCCCNC(=N)NCc1ccccc1.O=C(O)C(F)(F)F.O=C(O)C(F)(F)F.O=C(O)C(F)(F)F | 4 | 8 | 16 | 64 | 64 | 64 | 4 | 1 | – | 16 | –
9 | C=CCNC(=N)NCCCCCCCCN1CCCCCCCCNC(=N)NC1=O.O=C(O)C(F)(F)F.O=C(O)C(F)(F)F | 16 | – | 128 | 64 | > 256 | – | 1 | 4 | – | 128 | –
10 | O=C(N[C@H](CO)[C@H](O)c1ccc([N+](=O)[O-])cc1)C(Cl)Cl [CHLORAMPHENICOL] | – | – | – | – | – | – | – | – | – | – | Papp [6]: 0%; Papp [7]: 0%; Papp at 5 h [8]: 0.057 ×10⁻⁶ cm/s; Papp at 5 h [9]: 0.03 ×10⁻⁶ cm/s
11 | C#CCNC(=N)NCCCCCCCCNCCCCCCCCNC(=N)N.O=C(O)C(F)(F)F.O=C(O)C(F)(F)F.O=C(O)C(F)(F)F | 4 | 16 | 32 | 128 | 256 | 256 | 4 | 2 | > 256 | 16 | –
12 | C/C=C/CNC(=N)NCCCCCCCCN1CCCCCCCCNC(=N)NC1=O.O=C(O)C(F)(F)F.O=C(O)C(F)(F)F | 4 | 64 | 32 | 32 | 256 | 64 | 4 | 2 | 128 | 8 | –
13 | C=C(C)CNC(=N)NCCCCCCN1CCCCCCCCNC(=N)NC1=O.O=C(O)C(F)(F)F.O=C(O)C(F)(F)F | 16 | 256 | > 256 | 256 | > 256 | > 256 | 16 | 8 | > 256 | 64 | –
14 | N=C(NCCCCCCCCN1CCCCCCCCNC(=N)NC1=O)NCC1CCC1.O=C(O)C(F)(F)F.O=C(O)C(F)(F)F | 4 | 64 | 32 | 32 | > 256 | 64 | 4 | 2 | 256 | 8 | –
15 | C=C(C)CNC(=N)NCCCCCCCCN1CCCCCCCCNC(=N)NC1=O.O=C(O)C(F)(F)F.O=C(O)C(F)(F)F | 0.5 | 0.5 | 1 | 8 | 8 | 4 | 0.5 | 0.5 | 32 | 1 | MIC (Klebsiella pneumoniae [10]): 1 µg/mL; MIC [11]: 4 µg/mL; MIC (Acinetobacter baumannii [12]): 4 µg/mL; MIC (Pseudomonas aeruginosa [13]): 8 µg/mL; MIC [14]: 8 µg/mL; MIC (Enterobacter cloacae): 1 µg/mL; MIC (Alcaligenes faecalis): 4 µg/mL; MIC (Pseudomonas aeruginosa [15]): 8 µg/mL
16 | CCNC(=N)NCCCCCCN1CCCCCCCCNC(=N)NC1=O.O=C(O)C(F)(F)F.O=C(O)C(F)(F)F | 32 | > 256 | > 256 | > 256 | > 256 | > 256 | 64 | 16 | > 256 | 128 | –
17 | C/C=C/CNC(=N)NCCCCCCN1CCCCCCCCNC(=N)NC1=O.O=C(O)C(F)(F)F.O=C(O)C(F)(F)F | 16 | 256 | > 256 | 256 | > 256 | > 256 | 16 | 32 | 256 | 32 | –
18 | C=C(C)CNC(=N)NCCCCCCCCNCCCCCCCCNC(=N)N.O=C(O)C(F)(F)F.O=C(O)C(F)(F)F.O=C(O)C(F)(F)F | 64 | 128 | 256 | > 256 | > 256 | > 256 | 64 | 16 | > 256 | 256 | –
19 | N=C(NCCCCCCCCNCCCCCCCCNC(=N)NCC1CC1)NCC1CC1.O=C(O)C(F)(F)F.O=C(O)C(F)(F)F.O=C(O)C(F)(F)F | > 256 | > 256 | > 256 | > 256 | > 256 | > 256 | > 256 | > 256 | > 256 | > 256 | –
20 | N=C(N)NCCCCCCNCCCCCCNC(=N)NCC1CC1.O=C(O)C(F)(F)F.O=C(O)C(F)(F)F.O=C(O)C(F)(F)F | 256 | > 256 | 256 | > 256 | > 256 | > 256 | > 256 | 32 | > 256 | 16 | –
